FXN GAA850 act = frataxin GAA850 promoter activation; HEK293 lucGAA850 FXN promoter luciferase reporter, 24 h; percent of 10 µM SAHA response; activation, % at 6 µM; 360,000 compounds, 0.56% hits;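 active means activation above the average of all compounds screened plus 3 SD, cutoff fixed separately per campaign, cut at about 7.5% in these data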;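 further: 0% = DMSO wells and 100% = 10 µM SAHA wells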
CXCR6 block = blocks human CXCR6 beta-arrestin recruitment; CHO-K1 PathHunter CXCR6 beta-arrestin, luminescence; inhibition, % at 20 µM; 360,000 compounds, 0.36% hits; AID 602244; in the data active means inhibition above about 34%, passing the limit was not always enough;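 further: antagonist mode with CXCL16 agonist at 10 nM final; 0% = 10 nM CXCL16 with DMSO and 100% = unstimulated wells without agonist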
APJ ag = agonists of human APJ apelin receptor; CHO-K1 APJ PathHunter beta-arrestin, luminescence; 0% DMSO wells, 100% apelin; activation, % at 20 µM; 330,000 compounds, 0.11% hits;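 active means activation more than six SD over the plate average, tested at 20 µM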;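 further: 0% = DMSO alone and 100% = apelin-13 at 10 nM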
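Assay system: CHO-K1 APJ beta-arrestin complementation cell line / Compound: single test compound dose, 20 µM final, 1% DMSO / Times: overnight seeding, 90 min compound at 25 °C, 1 h detection / Technique: beta-gal luminescence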
CCR6 antag = blocks CCL20-driven beta-arrestin recruitment at human CCR6; P51684; CHO-K1 CCR6 PathHunter beta-arrestin, luminescence, CCL20-stimulated; inhibition, % at 20 µM; 340,000 compounds, 0.49% hits;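 active means compounds whose inhibition of the agonist-driven luminescence signal at 20 µM reaches about 50%, limit read from the data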;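 further: cells stimulated with CCL20 at 14 nM final; plate controls were DMSO with CCL20 for no effect and DMSO without agonist for full effect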
APJ antagonist = blocks the human apelin receptor APJ; P35414; 330,000 compounds, 0.32% hits; inhibition, % at 20 µM; CHO-K1 APJ beta-arrestin complementation, luminescence;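 active means inhibition above about 40% at 20 µM, limit read from the data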;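 further: cells challenged with 10 nM apelin-13 agonist together with compound; plate controls were apelin-13 plus DMSO wells for no effect and DMSO wells lacking apelin-13 for full effect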
EBI2 antag = antagonists of human EBI2 receptor | P32249 | EBI2 beta-arrestin recruitment, luminescence, 7a,25-OHC stimulated | inhibition, % at 5 µM | 360,000 compounds, 0.81% hits | AID 651636; in the data active means inhibition above about 38%;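 further: enzyme fragment complementation signal reports receptor beta-arrestin coupling in cells; 0% = agonist plus DMSO wells and 100% = wells without agonist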
Target sequence (P32249 whole entry, looked up, the tested form may be a part): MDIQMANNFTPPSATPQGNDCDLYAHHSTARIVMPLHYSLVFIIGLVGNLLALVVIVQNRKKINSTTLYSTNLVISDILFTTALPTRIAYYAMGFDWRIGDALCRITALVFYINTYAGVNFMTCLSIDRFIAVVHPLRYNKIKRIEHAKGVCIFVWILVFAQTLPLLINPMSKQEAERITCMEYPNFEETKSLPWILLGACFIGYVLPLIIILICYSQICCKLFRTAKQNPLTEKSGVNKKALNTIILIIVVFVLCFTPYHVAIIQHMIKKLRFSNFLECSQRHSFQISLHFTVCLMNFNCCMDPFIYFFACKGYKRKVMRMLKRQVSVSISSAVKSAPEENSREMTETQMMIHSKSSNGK
APJ antag confirm = confirmation of human APJ apelin receptor antagonists; inhibition, % at 20 µM; shares compounds with APJ antagonist; 950 compounds, 66% hits; APJ beta-arrestin recruitment, luminescence, antagonist mode; in the data active means inhibition above about 50%
Active calls of the source: *. Compounds with a hit are over-represented: about 2% of the library has one in this group of screens.

Results for Cc1ccc(-c2nnnn2-c2ccc(C)cc2)cc1 ?
FXN GAA850 act: 3; CXCR6 block: -9; APJ ag: 0; CCR6 antag: 9; APJ antagonist: 10; EBI2 antag: 6

What do the screens show for `O=S(=O)(Nc1cccc2cccnc12)c1ccc(S(=O)(=O)N2CCCC2)cc1`?
FXN GAA850 act: 0; CXCR6 block: 34; APJ ag: -17; CCR6 antag: 45; APJ antagonist: 68*; EBI2 antag: 12; APJ antag confirm: 48

How did COc1cc(/C=C2\SC(=S)N(NC(=O)c3ccccc3OC)C2=O)ccc1O do in these assays?
FXN GAA850 act: 0; CXCR6 block: 50*; APJ ag: -11; CCR6 antag: 66*; APJ antagonist: 66*; EBI2 antag: 25; APJ antag confirm: 100*

Results for O=C(NC(CSC(=O)c1ccccc1)C(=O)O)OCc1ccccc1 (centres undefined) ?
FXN GAA850 act: 0; CXCR6 block: 0; CCR6 antag: 8; EBI2 antag: 6

Results for Cc1ccc(C(=O)CNc2ccc(C)c(Cl)c2)cc1 ?
FXN GAA850 act: 4; CXCR6 block: 22; APJ ag: -8; CCR6 antag: 60*; APJ antagonist: 64*; EBI2 antag: 35; APJ antag confirm: 93*

How did O=C(CNc1ccc(Br)cc1)c1ccc(Br)s1 do in these assays?
FXN GAA850 act: 2; CXCR6 block: 41*; APJ ag: -16; CCR6 antag: 66*; APJ antagonist: 66*; EBI2 antag: 38; APJ antag confirm: 108*

How did COc1ccc(NS(=O)(=O)c2ccc3ccccc3c2)c2ncccc12 do in these assays?
FXN GAA850 act: 2; CXCR6 block: 20; APJ ag: -12; CCR6 antag: 32; APJ antagonist: 66*; EBI2 antag: 24; APJ antag confirm: 52*

How did c1ccc(Cn2c[n+](Cc3ccccc3)c3ccccc32)cc1 do in these assays?
FXN GAA850 act: -1; CXCR6 block: 11; APJ ag: -3; CCR6 antag: 9; APJ antagonist: 10; EBI2 antag: 5

What do the screens show for `CC(C(=O)NCc1ccco1)n1nc(-c2ccccc2)c2cc(Cl)ccc21` (centres undefined)?
FXN GAA850 act: -1; CXCR6 block: 2; APJ ag: -4; CCR6 antag: 8; APJ antagonist: 2; EBI2 antag: 14

What do the screens show for `NC(=O)c1sc2nc3c(c(-c4ccc(Cl)cc4)c2c1N)CCCC3`?
FXN GAA850 act: 0; CXCR6 block: 4; APJ ag: -9; CCR6 antag: 14; APJ antagonist: 52*; EBI2 antag: 25; APJ antag confirm: 18

How did C/C(=N\NC(=O)c1cc(Br)ccc1O)c1ccccn1 do in these assays?
FXN GAA850 act: 0; CXCR6 block: 40; APJ ag: -13; CCR6 antag: 54*; APJ antagonist: 44*; EBI2 antag: 36; APJ antag confirm: 33

What do the screens show for `NS(=O)(=O)c1ccc(N=Nc2c[nH]c(=O)c(O)c2)cc1`?
FXN GAA850 act: 0; CXCR6 block: 44*; APJ ag: -10; CCR6 antag: 71*; APJ antagonist: 53*; EBI2 antag: 14; APJ antag confirm: 90*

What do the screens show for `Cc1nc2sc3c(NCc4ccco4)ncnc3c2c2c1COC(C)(C)C2`?
FXN GAA850 act: -2; CXCR6 block: 1; APJ ag: -3; CCR6 antag: -1; APJ antagonist: 12; EBI2 antag: 23

How did CCOC(=O)N1CCN(C(=O)c2ccc3c(=O)n(Cc4ccccc4)c(=S)[nH]c3c2)CC1 do in these assays?
FXN GAA850 act: -1; CXCR6 block: 17; APJ ag: -3; CCR6 antag: 10; APJ antagonist: 12; EBI2 antag: 2

What do the screens show for `NC1=NC(c2ccccc2C(F)(F)F)N(c2ccc(F)c(Cl)c2)C(N)=N1` (centres undefined)?
FXN GAA850 act: 0; CXCR6 block: 3; APJ ag: -3; CCR6 antag: 2; APJ antagonist: -20; EBI2 antag: -8

How did COc1cc(C(=O)N2CCN(c3cccc(C)c3C)CC2)cc(OC)c1OC do in these assays?
FXN GAA850 act: 0; CXCR6 block: 4; APJ ag: -4; CCR6 antag: -2; APJ antagonist: 50*; EBI2 antag: -1; APJ antag confirm: 5

What do the screens show for `COc1ccc(/C=C/C(=O)NC(=S)NNC(=O)c2c(-c3ccccc3)noc2C)cc1`?
FXN GAA850 act: 2; CXCR6 block: 32; APJ ag: -7; CCR6 antag: 3; APJ antagonist: 43*; EBI2 antag: 17; APJ antag confirm: 92*

What do the screens show for `Cc1ccc2cccc(NS(=O)(=O)c3ccccc3)c2n1`?
APJ ag: -20; CCR6 antag: 39; APJ antagonist: 63*; APJ antag confirm: 57*

What do the screens show for `O=C(CNS(=O)(=O)c1ccccc1)OCC(=O)c1cccc([N+](=O)[O-])c1`?
FXN GAA850 act: -1; CXCR6 block: 31; APJ ag: -4; CCR6 antag: 47; APJ antagonist: 46*; EBI2 antag: 3; APJ antag confirm: 87*

What do the screens show for `CCCn1nc([N+](=O)[O-])c(C(C#N)c2nc3ccccc3s2)c(Cl)c1=O` (centres undefined)?
FXN GAA850 act: -5; CXCR6 block: 31; APJ ag: -11; CCR6 antag: 50*; APJ antagonist: 62*; EBI2 antag: 1; APJ antag confirm: 66*

What do the screens show for `CCOc1ccc(C(=O)NC(=S)Nc2cccnc2)cc1[N+](=O)[O-]`?
FXN GAA850 act: 4; CXCR6 block: 17; APJ ag: -5; CCR6 antag: 34; APJ antagonist: 43*; EBI2 antag: -10; APJ antag confirm: 43

What do the screens show for `CC(=O)c1cccc(NC(=O)Cn2cnc(S(=O)(=O)N3CCC(C)CC3)c2)c1`?
FXN GAA850 act: -3; CXCR6 block: -9; APJ ag: -3; CCR6 antag: -3; APJ antagonist: 42*; EBI2 antag: 9; APJ antag confirm: 23

Results for COc1cc(/C=C2\SC(=S)N(N3CCOCC3)C2=O)ccc1O ?
FXN GAA850 act: -1; CXCR6 block: 40*; APJ ag: -6; CCR6 antag: 33; APJ antagonist: 51*; EBI2 antag: 21; APJ antag confirm: 70*

How did COCCCN(C(=O)CSCC(=O)Nc1ccc(C)cc1)c1c(N)n(Cc2ccccc2)c(=O)[nH]c1=O do in these assays?
FXN GAA850 act: 1; CXCR6 block: 1; CCR6 antag: 2; EBI2 antag: -3

Bioassay records as filed in PubChem BioAssay.
